# Assays:
# [1] = Cmax in Sprague-Dawley rat at 3 mg/kg, iv by LC-MS/MS analysis; format: ADME, organism-based; set-up: dose 3 mg/kg, route intravenous; conditions: in vivo
# [2] = Apparent volume of distribution in Sprague-Dawley rat at 3 mg/kg, iv by LC-MS/MS analysis; format: ADME, organism-based; conditions: in vivo, read-out: Vz
# In short: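 Non-compartmental PK. Male SD rats 190-210 g, mice and beagle dogs acclimatized one week, fasted 12 h with water, split into iv and po groups (mice 48, rats 6, dogs 6). iv 3/3/2 mg/kg (mice/rats/dogs); po 10/20/10 mg/kg; vehicle DMSO in 5% glucose water. Blood at 2 or 5 to 720 min; plasma protein-precipitated with methanol, caffeine internal standard, LC-MS/MS.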
# [3] = system: Tyrosine-protein kinase ABL1 (Homo sapiens), P00519 [F317L]; test: Binding affinity to human non-phosphorylated ABL1 F317L mutant (S229 to K512 residues) expressed in mammalian expression system assessed as remaining unbound target protein level at 1000 nM by Kinomescan method relative to control
# In short: (§1)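 KINOMEscan competition-binding profiling across the panel of 468 kinases and mutants, with inhibitor tested at 1 μM. Binding is expressed as percent of control, with DMSO as the reference control.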
# [4] = target: Mitotic checkpoint serine/threonine-protein kinase BUB1 (Homo sapiens) (UniProt O43683); test: Binding affinity to wild-type human partial length BUB1 (Q724 to K1085 residues) expressed in mammalian expression system assessed as remaining unbound target protein level at 1000 nM by Kinomescan method relative to control
# In short: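 Profiled in a KINOMEscan binding panel with the inhibitor at a single concentration of 1 μM. Binding to each kinase was read out as percent of control, relative to a DMSO control. Strong binders were defined as those with a percent control value below 1.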
# [5] = target: Citron Rho-interacting kinase (Homo sapiens) (UniProt O14578); test: Binding affinity to wild-type human partial length CIT (M68 to E432 residues) expressed in bacterial expression system assessed as remaining unbound target protein level at 1000 nM by Kinomescan method relative to control
# In short: (§2)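 KINOMEscan competition binding profile across a panel of 468 kinases and mutants, with the inhibitor tested at a single concentration of 1 μM. Binding is reported as percent of control, meaning signal relative to a DMSO control.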
# [6] = target: Epidermal growth factor receptor (Homo sapiens) (UniProt P00533); test: Binding affinity to human partial length EGFR S752-I759del mutant expressed in bacterial expression system assessed as remaining unbound target protein level at 1000 nM by Kinomescan method relative to control; in short: as §1
# [7] = target: Inhibitor of nuclear factor kappa-B kinase subunit epsilon (Homo sapiens) (UniProt Q14164); test: Binding affinity to wild-type human full length IKK-epsilon (M1 to V716 residues) expressed in mammalian expression system assessed as remaining unbound target protein level at 1000 nM by Kinomescan method relative to control; in short: as §2
# [8] = target: Insulin receptor (Homo sapiens) (UniProt P06213); test: Binding affinity to wild-type human partial length INSR (P997 to E1318 residues) expressed in mammalian expression system assessed as remaining unbound target protein level at 1000 nM by Kinomescan method relative to control
# In short: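 KINOMEscan binding panel of 468 kinases/mutants. Inhibitor was tested at a single concentration of 1 μM. Binding is reported as percent of control, defined relative to a DMSO control.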
# [9] = target: Insulin receptor-related protein (Homo sapiens) (UniProt P14616); test: Binding affinity to wild-type human partial length INSRR (R950 to E1278 residues) expressed in bacterial expression system assessed as remaining unbound target protein level at 1000 nM by Kinomescan method relative to control
# [10] = target: Mitogen-activated protein kinase 8 (Homo sapiens) (UniProt P45983); test: Binding affinity to wild-type human full length JNK1 (M1 to Q384 residues) expressed in mammalian expression system assessed as remaining unbound target protein level at 1000 nM by Kinomescan method relative to control; in short: as §2
# [11] = target: Mitogen-activated protein kinase kinase kinase 13 (Homo sapiens) (UniProt O43283); test: Binding affinity to wild-type human full length LZK (M1 to W966 residues) expressed in mammalian expression system assessed as remaining unbound target protein level at 1000 nM by Kinomescan method relative to control; in short: as §2
# [12] = target: Mitogen-activated protein kinase kinase kinase kinase 3 (Homo sapiens) (UniProt Q8IVH8); test: Binding affinity to wild-type human partial length MAP4K3 (M1 to D301 residues) expressed in bacterial expression system assessed as remaining unbound target protein level at 1000 nM by Kinomescan method relative to control
# [13] = target: Cyclin-dependent kinase 2 homolog (Plasmodium falciparum (isolate 3D7)) (UniProt P61075); test: Binding affinity to wild-type Plasmodium falciparum full length PK5 (M1 to N288 residues) expressed in mammalian expression system assessed as remaining unbound target protein level at 1000 nM by Kinomescan method relative to control
# In short: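 Single-point competition binding screen across a panel of 468 kinases and mutants, with the inhibitor at 1 μM. Binding is read out as percent of a DMSO control, and targets below 1 percent control were classed as strong binders.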
# Insulin receptor-related protein (Homo sapiens), sequence (P14616 27-742 limits assumed): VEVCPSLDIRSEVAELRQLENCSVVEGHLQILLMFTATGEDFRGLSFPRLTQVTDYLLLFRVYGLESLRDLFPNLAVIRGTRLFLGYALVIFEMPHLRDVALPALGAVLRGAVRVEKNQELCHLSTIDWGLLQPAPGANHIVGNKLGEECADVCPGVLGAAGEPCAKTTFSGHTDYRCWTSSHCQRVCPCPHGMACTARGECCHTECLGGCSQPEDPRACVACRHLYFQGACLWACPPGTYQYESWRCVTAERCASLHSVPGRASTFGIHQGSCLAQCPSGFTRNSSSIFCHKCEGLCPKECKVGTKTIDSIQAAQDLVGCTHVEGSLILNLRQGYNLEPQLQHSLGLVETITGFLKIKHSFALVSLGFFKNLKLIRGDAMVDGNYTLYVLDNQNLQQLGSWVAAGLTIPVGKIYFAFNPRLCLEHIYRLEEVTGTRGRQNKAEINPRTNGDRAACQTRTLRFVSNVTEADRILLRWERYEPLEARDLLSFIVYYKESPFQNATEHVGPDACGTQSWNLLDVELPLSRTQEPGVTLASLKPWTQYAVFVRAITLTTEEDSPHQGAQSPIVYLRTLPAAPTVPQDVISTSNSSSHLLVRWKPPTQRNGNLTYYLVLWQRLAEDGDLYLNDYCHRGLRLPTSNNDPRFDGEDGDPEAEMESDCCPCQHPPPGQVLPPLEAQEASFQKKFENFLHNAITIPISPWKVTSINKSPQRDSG
# Insulin receptor-related protein (Homo sapiens), sequence (P14616 747-1297 limits assumed): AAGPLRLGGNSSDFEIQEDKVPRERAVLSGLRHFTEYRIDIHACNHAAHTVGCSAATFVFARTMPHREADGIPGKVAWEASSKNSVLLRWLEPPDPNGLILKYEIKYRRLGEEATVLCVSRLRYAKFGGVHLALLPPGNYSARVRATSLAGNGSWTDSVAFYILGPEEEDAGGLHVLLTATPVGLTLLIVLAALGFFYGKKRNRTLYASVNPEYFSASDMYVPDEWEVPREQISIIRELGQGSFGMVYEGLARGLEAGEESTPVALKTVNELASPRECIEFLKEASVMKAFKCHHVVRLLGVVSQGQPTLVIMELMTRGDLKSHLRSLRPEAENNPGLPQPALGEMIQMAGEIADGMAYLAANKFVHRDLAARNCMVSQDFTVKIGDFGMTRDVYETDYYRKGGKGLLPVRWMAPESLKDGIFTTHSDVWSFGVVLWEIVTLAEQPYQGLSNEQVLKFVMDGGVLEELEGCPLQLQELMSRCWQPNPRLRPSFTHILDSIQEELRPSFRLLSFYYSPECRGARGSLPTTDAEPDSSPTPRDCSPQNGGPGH
# Inhibitor of nuclear factor kappa-B kinase subunit epsilon (Homo sapiens), sequence (Q14164 whole entry, the tested form may be a part): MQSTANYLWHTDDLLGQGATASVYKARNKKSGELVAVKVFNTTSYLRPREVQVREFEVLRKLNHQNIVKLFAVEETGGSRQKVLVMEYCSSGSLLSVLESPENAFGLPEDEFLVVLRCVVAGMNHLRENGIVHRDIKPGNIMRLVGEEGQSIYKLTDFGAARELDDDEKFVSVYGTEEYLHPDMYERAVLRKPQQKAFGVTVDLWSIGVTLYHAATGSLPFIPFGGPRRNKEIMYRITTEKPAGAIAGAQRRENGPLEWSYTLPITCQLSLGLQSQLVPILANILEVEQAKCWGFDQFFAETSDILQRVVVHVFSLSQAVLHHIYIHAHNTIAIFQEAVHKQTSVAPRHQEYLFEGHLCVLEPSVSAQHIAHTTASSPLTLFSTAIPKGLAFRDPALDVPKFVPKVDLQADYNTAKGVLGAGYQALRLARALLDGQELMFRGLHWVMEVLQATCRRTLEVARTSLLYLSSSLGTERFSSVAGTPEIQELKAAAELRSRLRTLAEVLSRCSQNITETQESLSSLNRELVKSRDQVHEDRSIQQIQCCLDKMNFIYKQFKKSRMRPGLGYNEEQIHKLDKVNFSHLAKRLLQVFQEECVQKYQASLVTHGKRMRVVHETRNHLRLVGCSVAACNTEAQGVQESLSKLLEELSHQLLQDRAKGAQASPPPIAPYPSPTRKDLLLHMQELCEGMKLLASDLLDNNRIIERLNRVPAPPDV
# Mitogen-activated protein kinase kinase kinase kinase 3 (Homo sapiens), sequence (Q8IVH8 whole entry, the tested form may be a part): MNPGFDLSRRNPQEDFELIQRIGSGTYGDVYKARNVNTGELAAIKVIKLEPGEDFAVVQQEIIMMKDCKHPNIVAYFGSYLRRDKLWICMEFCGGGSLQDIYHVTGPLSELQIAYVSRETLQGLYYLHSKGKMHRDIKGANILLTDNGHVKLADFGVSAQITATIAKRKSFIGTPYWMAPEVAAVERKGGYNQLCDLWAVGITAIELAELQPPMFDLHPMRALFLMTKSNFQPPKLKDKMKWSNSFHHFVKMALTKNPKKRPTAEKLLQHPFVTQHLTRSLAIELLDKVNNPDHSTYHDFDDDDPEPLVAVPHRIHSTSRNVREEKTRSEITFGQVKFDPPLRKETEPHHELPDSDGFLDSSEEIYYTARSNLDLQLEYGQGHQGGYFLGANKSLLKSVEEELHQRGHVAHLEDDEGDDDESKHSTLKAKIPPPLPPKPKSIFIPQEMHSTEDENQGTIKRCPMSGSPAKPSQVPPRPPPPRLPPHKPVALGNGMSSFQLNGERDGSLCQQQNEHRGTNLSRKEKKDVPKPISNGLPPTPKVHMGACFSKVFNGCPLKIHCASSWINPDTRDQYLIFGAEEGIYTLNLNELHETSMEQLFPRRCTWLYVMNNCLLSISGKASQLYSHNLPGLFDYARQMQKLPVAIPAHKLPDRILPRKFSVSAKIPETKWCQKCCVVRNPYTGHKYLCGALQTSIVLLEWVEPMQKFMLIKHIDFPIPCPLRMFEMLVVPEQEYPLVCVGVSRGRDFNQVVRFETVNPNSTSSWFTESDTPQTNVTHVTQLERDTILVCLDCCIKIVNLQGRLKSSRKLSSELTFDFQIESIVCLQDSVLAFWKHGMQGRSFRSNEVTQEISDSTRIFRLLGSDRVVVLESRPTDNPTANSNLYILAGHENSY
# Mitotic checkpoint serine/threonine-protein kinase BUB1 (Homo sapiens), sequence (O43683 whole entry, looked up, the tested form may be a part): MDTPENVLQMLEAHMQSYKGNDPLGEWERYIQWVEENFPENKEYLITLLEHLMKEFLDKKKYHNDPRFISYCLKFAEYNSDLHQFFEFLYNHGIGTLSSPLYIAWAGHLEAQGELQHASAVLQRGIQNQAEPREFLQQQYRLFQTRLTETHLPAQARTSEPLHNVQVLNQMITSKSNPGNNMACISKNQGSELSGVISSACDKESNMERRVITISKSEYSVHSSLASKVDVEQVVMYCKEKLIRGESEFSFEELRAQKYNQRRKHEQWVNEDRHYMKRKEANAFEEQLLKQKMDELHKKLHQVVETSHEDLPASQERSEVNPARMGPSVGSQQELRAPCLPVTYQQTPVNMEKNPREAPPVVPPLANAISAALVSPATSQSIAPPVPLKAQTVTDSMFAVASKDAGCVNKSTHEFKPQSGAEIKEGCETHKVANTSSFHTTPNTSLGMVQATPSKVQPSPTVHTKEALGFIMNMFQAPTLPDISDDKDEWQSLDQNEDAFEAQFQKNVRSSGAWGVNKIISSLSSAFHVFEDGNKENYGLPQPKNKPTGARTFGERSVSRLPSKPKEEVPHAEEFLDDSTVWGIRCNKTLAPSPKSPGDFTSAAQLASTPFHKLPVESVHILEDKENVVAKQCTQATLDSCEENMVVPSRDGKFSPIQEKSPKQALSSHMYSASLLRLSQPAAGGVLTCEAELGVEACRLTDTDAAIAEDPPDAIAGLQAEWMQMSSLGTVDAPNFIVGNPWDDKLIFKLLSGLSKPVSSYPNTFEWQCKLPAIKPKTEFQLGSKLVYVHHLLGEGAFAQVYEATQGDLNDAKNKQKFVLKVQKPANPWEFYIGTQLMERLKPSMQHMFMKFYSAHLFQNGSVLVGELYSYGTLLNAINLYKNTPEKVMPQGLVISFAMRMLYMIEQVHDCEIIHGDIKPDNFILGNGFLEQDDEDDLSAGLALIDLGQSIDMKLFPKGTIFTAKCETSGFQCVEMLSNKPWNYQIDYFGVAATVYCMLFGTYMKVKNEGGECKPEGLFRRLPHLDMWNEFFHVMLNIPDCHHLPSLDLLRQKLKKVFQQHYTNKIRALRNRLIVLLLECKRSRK
# Mitogen-activated protein kinase kinase kinase 13 (Homo sapiens), sequence (O43283 whole entry, the tested form may be a part): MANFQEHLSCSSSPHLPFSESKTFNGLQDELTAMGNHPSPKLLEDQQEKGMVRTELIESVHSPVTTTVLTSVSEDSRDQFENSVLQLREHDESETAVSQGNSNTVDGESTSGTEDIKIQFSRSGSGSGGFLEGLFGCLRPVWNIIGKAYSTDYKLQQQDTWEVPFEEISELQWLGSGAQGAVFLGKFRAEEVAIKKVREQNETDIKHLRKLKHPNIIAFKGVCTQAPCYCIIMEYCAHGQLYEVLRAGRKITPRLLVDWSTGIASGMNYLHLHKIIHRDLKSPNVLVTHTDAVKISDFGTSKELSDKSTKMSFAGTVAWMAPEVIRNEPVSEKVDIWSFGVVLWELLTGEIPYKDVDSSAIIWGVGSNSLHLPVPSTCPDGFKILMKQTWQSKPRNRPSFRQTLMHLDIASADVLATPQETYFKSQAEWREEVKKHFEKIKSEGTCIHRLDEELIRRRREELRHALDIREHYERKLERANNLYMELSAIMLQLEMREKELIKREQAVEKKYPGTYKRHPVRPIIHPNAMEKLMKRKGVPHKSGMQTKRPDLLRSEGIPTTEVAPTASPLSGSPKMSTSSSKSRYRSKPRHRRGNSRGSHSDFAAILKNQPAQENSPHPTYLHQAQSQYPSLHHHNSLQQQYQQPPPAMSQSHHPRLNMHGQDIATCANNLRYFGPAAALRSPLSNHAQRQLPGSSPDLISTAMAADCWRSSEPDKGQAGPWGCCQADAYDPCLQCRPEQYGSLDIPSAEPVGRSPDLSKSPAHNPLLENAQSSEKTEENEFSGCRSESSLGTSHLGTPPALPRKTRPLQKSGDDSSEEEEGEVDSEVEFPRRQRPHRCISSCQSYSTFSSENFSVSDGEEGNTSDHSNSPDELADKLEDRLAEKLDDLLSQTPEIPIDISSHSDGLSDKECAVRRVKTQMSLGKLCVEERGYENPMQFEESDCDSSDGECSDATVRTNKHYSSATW
compound,measurement,setting,value
COCCN[C@H]1CC[C@H](Nc2cc(-c3csc(NCC4(C#N)CCOCC4)n3)c(Cl)cn2)CC1,Cmax,[1],1470 ng/mL
same,Vd,[2],44.5 L/kg
same,Activity,[3],100%
same,Activity,[4],96%
same,Activity,[5],23%
same,Activity,[6],87%
same,Activity,[7],99%
same,Activity,[8],94%
same,Activity,[9],92%
same,Activity,[10],4.8%
same,Activity,[11],99%
same,Activity,[12],100%
same,Activity,[13],100%

# — ChEMBL document CHEMBL4261600 (Eur J Med Chem, 2018)
